This note sets out measurements from ChEMBL document CHEMBL1765065, “Pro-soft Val-boroPro: a strategy for enhancing in vivo performance of boronic acid inhibitors of serine proteases” (J Med Chem, 2011).

Activity calls are given as the source filed them. The rule behind the calls is not given here. Starred links: 1 amine or outer side, 2 acyl side, 3 side chain; linkers in the order of their positions; H or OH if unused. Residues, ends and D or L forms follow the SMILES beside them. *: point of attachment. Suc = O=C(CCC(=O)[*:2])[*:1]; boroPro = OB(O)[C@@H]1CCCN1*

What is called IC50 is the concentration at which inhibition is half-maximal. Low readings indicate higher potency, high ones lower potency. By half-life is commonly meant how long it takes for the measured level to halve. What is called LD50 is the dose at which mortality reaches 50%.

For series [1], the target named is T1, Dipeptidyl peptidase 4 (Homo sapiens, UniProt P27487). As to the kind of experiment: Inhibition of DDP4 at pH 2 preincubated for 10 mins.
Target sequence in this assay (P27487 whole entry): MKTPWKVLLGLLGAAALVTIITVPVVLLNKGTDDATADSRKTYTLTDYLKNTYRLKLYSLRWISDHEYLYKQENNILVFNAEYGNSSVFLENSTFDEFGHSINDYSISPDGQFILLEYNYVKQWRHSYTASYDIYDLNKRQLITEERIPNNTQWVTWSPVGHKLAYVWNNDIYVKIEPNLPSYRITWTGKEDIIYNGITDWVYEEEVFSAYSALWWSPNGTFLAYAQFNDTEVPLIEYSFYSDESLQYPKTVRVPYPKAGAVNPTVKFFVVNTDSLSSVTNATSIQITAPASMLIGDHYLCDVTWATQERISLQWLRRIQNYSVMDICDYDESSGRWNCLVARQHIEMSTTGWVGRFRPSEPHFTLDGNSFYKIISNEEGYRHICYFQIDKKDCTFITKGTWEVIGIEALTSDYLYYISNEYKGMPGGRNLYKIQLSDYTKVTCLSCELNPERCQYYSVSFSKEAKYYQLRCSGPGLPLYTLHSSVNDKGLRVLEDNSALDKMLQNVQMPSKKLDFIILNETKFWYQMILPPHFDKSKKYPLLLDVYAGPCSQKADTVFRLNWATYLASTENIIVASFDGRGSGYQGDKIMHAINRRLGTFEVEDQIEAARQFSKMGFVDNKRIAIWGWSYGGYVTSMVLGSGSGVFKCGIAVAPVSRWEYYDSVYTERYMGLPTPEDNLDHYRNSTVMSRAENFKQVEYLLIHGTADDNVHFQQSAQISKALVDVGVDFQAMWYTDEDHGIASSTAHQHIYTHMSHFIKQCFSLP
Series [2] is described as follows: Effect on pro-drug activation assessed as Chg-Pro formation by mass spectrometry. In kind it is physicochemical. Summed up: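 Prodrug (10 mM stock) incubated with purified DPPIV (2 μM stock) or no enzyme in 0.1 M HEPES, 0.14 M NaCl, pH 8.0, for 10 min at 25 °C. Desalted on C18 and lyophilized. Chg-Pro detected by reverse-phase HPLC-MS scanning its m/z; Chg-Pro was the reference.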

The subject of another series is Rattus norvegicus. The series is described as follows: (§1) Toxicity in po dosed Fisher rat assessed as mortality measured up to 24 hrs. The format is organism-based. The following applies: in vivo, 24 h.
The subject of series [3] is Mus musculus. As to the kind of experiment: DDP4-mediated pro-drug activation in ip dosed wild type C57BL/6 mouse assessed as pro-drug level in serum by LC/MS analysis. The format is organism-based. The following applies: in vivo. The procedure, abridged: (§2)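 Wild-type C57BL/6 (CD26+/+) or DPPIV knockout (CD26-/-) mice, 3 per group, acclimated ≥1 week. Given 50 μg ip in PBS. Blood taken by cardiac puncture after 5 min and treated with 10% TCA. Supernatant intact prodrug quantified by reverse-phase HPLC-MS base peak chromatograms.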

The test system of series [4] is Mus musculus. The series is described as follows: Antidiabetic activity in po dosed C57BL/KS01HSDLeprdb mouse assessed as decrease in serum glucose AUC level by oral glucose tolerance test. In kind it is functional, organism-based. Summed up: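 Diabetic male C57BL/KS01HSDLeprdb mice (nondiabetic C57BL/6NHHsd as comparison) acclimated 3 weeks and fasted 4 h. Given 0.0025, 0.01, 0.025 or 0.05 mg/kg free-inhibitor equivalent by oral gavage; vehicle H2O. Oral glucose 1 g/kg given 3 h post-dose. Glucometer blood glucose at predose, 15, 30, 60, 120 and 240 min (5 mice/group); AUC.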

The test system of series [5] is Mus musculus. As to the kind of experiment: DDP4-mediated pro-drug activation in ip dosed CD26 -/- mouse assessed as pro-drug level in serum by LC/MS analysis. In kind it is organism-based. The following applies: in vivo. The procedure, abridged:
as §2

Series [6] has as its system Mus musculus. The series is described as follows: Antidiabetic activity in C57BL/KS01HSDLeprdb mouse assessed as decrease in serum glucose AUC level at 0.5 mg/kg, po by oral glucose tolerance test. The format is functional, organism-based. Set-up: dose 0.5 mg/kg.
The target in series [7] is T1, Dipeptidyl peptidase 4. As to the kind of experiment: Inhibition of DDP4 at pH 7.4 preincubated for 10 mins.
Target sequence in this assay (P27487 whole entry): as above
Series [8] is described as follows: Chemical stability of the compound assessed as half life at physiological pH. In kind it is physicochemical.
Series [9] in a line: Inhibition of alpha-chymotrypsin.
Series [10] deals with T1, Dipeptidyl peptidase 4. The series is described as follows: Inhibition of DDP4 at pH 7.4 preincubated with alpha-chymotrypsin up to 8 hrs. The procedure, abridged: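 Prodrug preincubated with 0.1 mM α-chymotrypsin for 0, 0.5, 1, 2, 4, 6 or 24 h before purified DPPIV was added. The DPPIV assay then followed: 0.3 mM H-Ala-Pro-pNA, A410, HEPES/NaCl buffer.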
Target sequence in this assay (P27487 whole entry): as above
In series [11] the target is T1, Dipeptidyl peptidase 4. The series is described as follows: Inhibition of DDP4. The procedure, abridged: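 Purified DPPIV (~1 nM) in 0.1 M HEPES, 0.14 M NaCl, pH 7.4 or 8.0, at 25 or 37 °C. Inhibitor (10^-5 to 10^-11 M) preincubated 10 min with enzyme before 0.3 mM H-Ala-Pro-pNA; A410 read. Stocks made in HCl pH 2.0 or buffer pH 7.4/8.0 and diluted just before use.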
Target sequence in this assay (P27487 whole entry, looked up): as the sequence (P27487 whole entry) above

A short description of series [12]: as §1. The format is organism-based. The following applies: Fisher, in vivo.

In the case of `CC(C)[C@H](NC(=O)[C@@H]1CCCN1C(=O)[C@@H](N)C1CCCCC1)C(=O)N1CCC[C@H]1B(O)O`, the figures for the IC50 against Dipeptidyl peptidase 4 [1] and against Dipeptidyl peptidase 4 [7] were 20 nM and 19 nM, respectively. Further, the Activity result is “Not Active” in series [2]; “Non-toxic” in the series on Rattus norvegicus; “Not Active” in the series with Mus musculus [3]; “Dose-dependent effect” in the series with Mus musculus [4]; “Active” in the series on Mus musculus [5]. Also, the outcome in the series with Mus musculus [6] was Active.

For `CC(=O)N[C@H](C(=O)N1CCC[C@H]1B(O)O)C(C)C`, the half-life in series [8] amounted to 30 min.

As for `C[C@H](NC(=O)[C@@H]1CCCN1C(=O)[C@@H](N)Cc1ccccc1)C(=O)N1CCC[C@H]1B(O)O`, the IC50 came to 8.3 nM at Dipeptidyl peptidase 4 [1] and 7 nM on Dipeptidyl peptidase 4 [7].

As for `C[C@H](NC(=O)CCC(=O)O)C(=O)N[C@@H](C)C(=O)N1CCC[C@H]1C(=O)N[C@@H](Cc1ccccc1)C(=O)N[C@@H](C)C(=O)N1CCC[C@H]1B(O)O` (Suc-AAPFA-boroPro), the inhibition entry (in series [9]; at Dipeptidyl peptidase 4 [11]) was “inactive” throughout. The compound also had an IC50 against Dipeptidyl peptidase 4 [10] of 0.7 nM.

`CC(C)[C@H](N)C(=O)N1CCC[C@H]1B(O)O` [TALABOSTAT]: the median lethal dose (LD50) at 24 h in series [12] worked out at 0.5 mg/kg. In the series with Mus musculus [4], the Activity entry is “Dose-dependent effect”. Besides, in the series on Mus musculus [6], the outcome was inactive.
